# pKd: −log10 of the molar value. No end group written: not given here.
# Legend:
# DT40 cells = assay: MTT cell viability assay; type: cell-based, chicken; details: 10 to 500 nM peptide, 24 h, OD450
# chicken PD-1 protein = target: T1, chicken PD-1 protein (Gallus gallus, UniProt A0A1L1RYS1); assay: MST affinity of peptides for chicken PD-1 protein; type: binding
# T1 sequence (A0A1L1RYS1 1-304): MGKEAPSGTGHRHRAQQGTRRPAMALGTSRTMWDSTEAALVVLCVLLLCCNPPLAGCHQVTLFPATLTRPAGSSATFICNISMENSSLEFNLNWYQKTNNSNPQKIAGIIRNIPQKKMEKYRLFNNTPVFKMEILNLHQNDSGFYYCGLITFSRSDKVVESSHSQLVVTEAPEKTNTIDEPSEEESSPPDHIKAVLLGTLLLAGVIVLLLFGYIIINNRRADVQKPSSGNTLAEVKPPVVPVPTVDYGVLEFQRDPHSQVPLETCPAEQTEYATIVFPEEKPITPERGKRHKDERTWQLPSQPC
# In short: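 Chicken PD-1 protein labelled with a BLUE-NHS amine-reactive dye, then mixed in equal volumes with each peptide from a 2-fold dilution series in PBS (pH 7.4), 1800 to 0.054 nM. Incubated about 5 min, loaded into standard capillaries and read at once by microscale thermophoresis. Chicken PD-L1 protein (100 nM) as positive control. KD reported as the mean of 3 independent experiments.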
sequence,measurement,setting,value
DAGLYHCLIEYGGADYKTINLK [gDK2-3],cell viability (cytotoxicity),DT40 cells,no significant effect on cell viability
same,pKd,chicken PD-1 protein,8.01

# Reference: paper PMC11533547 (Poultry Science, 2024)
